Measurements reported in ChEMBL document CHEMBL1155063 (Bioorg Med Chem, 2008).
Active and inactive are the calls of the source. The calls are words filed in the database; no cut-off is given here.

How the values were obtained:
TK-10 = experiment: Cytotoxicity against human TK10 cells at 10 uM after 48 hrs by MTT assay; format: functional; conditions: TK-10, 48 h, values are per cent of control
Procedure, shortened: (§1)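 Single-dose screen in the NCI 60-cell-line panel, run according to the Developmental Therapeutics Program protocol (one-dose mean graph). The result is the growth percentage of treated cells relative to untreated control cells.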

U-251 = experiment: Cytotoxicity against human U251 cells at 10 uM after 48 hrs by MTT assay; format: functional; conditions: U-251, 48 h, values are per cent of control; procedure, shortened: as §1
UACC-257 = experiment: Cytotoxicity against human UACC257 cells at 10 uM after 48 hrs by MTT assay; format: functional; conditions: UACC-257, 48 h, values are per cent of control; procedure, shortened: as §1
DU-145 = experiment: Cytotoxicity against human DU145 cells at 10 uM after 48 hrs by MTT assay; format: functional; conditions: DU-145, 48 h, values are per cent of control
Procedure, shortened: (§2)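 Single-dose screen on the NCI 60-cell-line panel, run to the Developmental Therapeutics Program protocol (one-dose mean graph). Each value is the growth percentage of treated cells against untreated control cells.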

PC-3 = experiment: Cytotoxicity against human PC3 cells at 10 uM after 48 hrs by MTT assay; format: functional; conditions: PC-3, 48 h, values are per cent of control; procedure, shortened: as §2
SF-295 = experiment: Cytotoxicity against human SF295 cells at 10 uM after 48 hrs by MTT assay; format: functional; conditions: SF-295, 48 h, values are per cent of control; procedure, shortened: as §2
SF-539 = experiment: Cytotoxicity against human SF539 cells at 10 uM after 48 hrs by MTT assay; format: functional; conditions: SF-539, 48 h, values are per cent of control; procedure, shortened: as §2
SNB-75 = experiment: Cytotoxicity against human SNB75 cells at 10 uM after 48 hrs by MTT assay; format: functional; conditions: SNB-75, 48 h, values are per cent of control; procedure, shortened: as §1
[1] = biological target: T1, Telomerase reverse transcriptase (Homo sapiens, UniProt O14746); experiment: Inhibition of telomerase in human H1299 cells at 1 to 20 uM by TRAP assay; format: cell-based
T1 sequence (O14746 whole entry): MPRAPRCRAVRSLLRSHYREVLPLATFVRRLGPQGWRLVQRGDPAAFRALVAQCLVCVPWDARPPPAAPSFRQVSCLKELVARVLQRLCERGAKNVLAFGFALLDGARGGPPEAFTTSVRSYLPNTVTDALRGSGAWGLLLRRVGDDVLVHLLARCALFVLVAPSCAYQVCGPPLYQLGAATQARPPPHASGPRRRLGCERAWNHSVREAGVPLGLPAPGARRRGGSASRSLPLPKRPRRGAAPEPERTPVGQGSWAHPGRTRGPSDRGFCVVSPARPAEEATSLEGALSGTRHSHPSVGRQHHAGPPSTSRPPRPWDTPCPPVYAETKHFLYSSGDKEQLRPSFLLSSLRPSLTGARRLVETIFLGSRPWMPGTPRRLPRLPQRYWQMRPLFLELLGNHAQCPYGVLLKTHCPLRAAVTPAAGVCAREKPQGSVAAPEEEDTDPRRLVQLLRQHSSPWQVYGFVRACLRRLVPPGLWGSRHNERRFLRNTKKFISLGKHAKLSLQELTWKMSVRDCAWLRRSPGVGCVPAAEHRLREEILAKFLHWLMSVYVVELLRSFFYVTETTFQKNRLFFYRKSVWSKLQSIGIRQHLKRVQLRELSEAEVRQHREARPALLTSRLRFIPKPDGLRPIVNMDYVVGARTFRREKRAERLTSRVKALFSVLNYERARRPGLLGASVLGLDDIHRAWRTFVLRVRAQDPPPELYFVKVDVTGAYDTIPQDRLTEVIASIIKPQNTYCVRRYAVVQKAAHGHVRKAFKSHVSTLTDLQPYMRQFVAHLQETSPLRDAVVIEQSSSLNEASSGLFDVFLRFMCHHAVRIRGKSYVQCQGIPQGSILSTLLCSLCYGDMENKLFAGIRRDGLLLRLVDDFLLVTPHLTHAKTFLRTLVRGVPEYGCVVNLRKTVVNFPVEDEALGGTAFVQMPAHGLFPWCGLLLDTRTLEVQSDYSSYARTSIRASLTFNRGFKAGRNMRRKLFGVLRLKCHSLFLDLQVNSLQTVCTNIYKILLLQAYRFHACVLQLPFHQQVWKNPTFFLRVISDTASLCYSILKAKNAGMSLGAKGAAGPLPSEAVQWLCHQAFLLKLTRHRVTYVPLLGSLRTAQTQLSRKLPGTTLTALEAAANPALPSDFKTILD
Procedure, shortened: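 Modified TRAP assay using 2 µg total lysate from H1299 lung cancer cells as the telomerase source. Compounds were tested at 1, 5, 10 and 20 µM. Products were resolved on 10% polyacrylamide gels and stained with SYBR Green. A Taq-polymerase internal control was included, along with positive and negative controls.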

[2] = Cytotoxicity against human TERT immortalized BJ1 cells at 100 uM after 48 hrs by MTT assay relative to control; format: cell-based, BJ
Procedure, shortened: (§3)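 hTERT-immortalized BJ1 fibroblasts were grown in DMEM with 10% FCS, 1 mM pyruvate and 4 mM […]. Cells (about 2 × 10^3 per well) were seeded and held 24 h at 37 °C. Compounds were freshly dissolved in DMSO, diluted into medium and left on the cells 48 h. MTT was added for 4 h, then SDS/DMF lysis buffer for 16 h. Absorbance was read at 550 nm and expressed relative to untreated cells (100%).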

[3] = Cytotoxicity against human TERT immortalized BJ1 cells at 10 uM after 48 hrs by MTT assay relative to control; format: cell-based, BJ; procedure, shortened: as §3
[4] = Cytotoxicity against human CAK1-1 cells at 10 uM after 48 hrs by MTT assay; format: functional; conditions: CAK1-1, 48 h; procedure, shortened: as §2
SN12C = experiment: Cytotoxicity against human SN12C cells at 10 uM after 48 hrs by MTT assay; format: functional; procedure, shortened: as §2
EKVX = experiment: Cytotoxicity against human EKVX cells at 10 uM after 48 hrs by MTT assay; format: functional; procedure, shortened: as §2
HOP-62 = experiment: Cytotoxicity against human HOP62 cells at 10 uM after 48 hrs by MTT assay; format: functional; conditions: HOP-62, 48 h; procedure, shortened: as §2
HOP-92 = experiment: Cytotoxicity against human HOP92 cells at 10 uM after 48 hrs by MTT assay; format: functional; conditions: HOP-92, 48 h; procedure, shortened: as §2
NCI-H23 = experiment: Cytotoxicity against human NCI-H23 cells at 10 uM after 48 hrs by MTT assay; format: functional; conditions: NCI-H23, 48 h; procedure, shortened: as §2
NCI-H322M = experiment: Cytotoxicity against human NCI-H322M cells at 10 uM after 48 hrs by MTT assay; format: functional; procedure, shortened: as §2
COLO 205 = experiment: Cytotoxicity against human COLO205 cells at 10 uM after 48 hrs by MTT assay; format: functional; conditions: COLO 205, 48 h, values are per cent of control; procedure, shortened: as §2
MCF7 = experiment: Cytotoxicity against human MCF7 cells at 10 uM after 48 hrs by MTT assay; format: functional; conditions: MCF7, 48 h, values are per cent of control; procedure, shortened: as §2
OVCAR-3 = experiment: Cytotoxicity against human OVCAR-3 cells at 10 uM after 48 hrs by MTT assay; format: functional; conditions: OVCAR-3, 48 h; procedure, shortened: as §2
OVCAR-8 = experiment: Cytotoxicity against human OVCAR8 cells at 10 uM after 48 hrs by MTT assay; format: functional; conditions: OVCAR-8, 48 h; procedure, shortened: as §2
CCRF-CEM = experiment: Cytotoxicity against human CCRF-CEM cells at 10 uM after 48 hrs by MTT assay; format: functional; procedure, shortened: as §2
K562 = experiment: Cytotoxicity against human K562 cells at 10 uM after 48 hrs by MTT assay; format: functional; conditions: K562, 48 h; procedure, shortened: as §2
MOLT-4 = experiment: Cytotoxicity against human MOLT4 cells at 10 uM after 48 hrs by MTT assay; format: functional; conditions: MOLT-4, 48 h; procedure, shortened: as §2
RPMI-8226 = experiment: Cytotoxicity against human RPMI-8226 cells at 10 uM after 48 hrs by MTT assay; format: functional; conditions: RPMI-8226, 48 h; procedure, shortened: as §2
SR = experiment: Cytotoxicity against human SR cells at 10 uM after 48 hrs by MTT assay; format: functional; procedure, shortened: as §1
786-0 = experiment: Cytotoxicity against human 786-0 cells at 10 uM after 48 hrs by MTT assay; format: functional; conditions: 786-0, 48 h; procedure, shortened: as §2
HCT-15 = experiment: Growth percent of human HCT15 cells at 10 uM after 48 hrs by MTT assay; conditions: HCT-15, 48 h
HCT-116 = experiment: Growth percent of human HCT116 cells at 10 uM after 48 hrs by MTT assay; conditions: HCT-116, 48 h
NCI-H460 = experiment: Growth percent of human NCI-H460 cells at 10 uM after 48 hrs by MTT assay; conditions: NCI-H460, 48 h
[5] = Cell viability of human H1299 cells at 1 uM after 48 hrs by MTT assay relative to control; conditions: NCI-H1299, 48 h
[6] = biological target: T1, Telomerase reverse transcriptase; experiment: Effect on human TERT expressed in BJ1 cells at 10 uM after 24 hrs by SEAP assay relative to control; conditions: BJ
[7] = biological target: T1, Telomerase reverse transcriptase; experiment: Effect on human TERT expressed in H1299 cells at 10 uM after 24 hrs by SEAP assay relative to control
[8] = biological target: T1, Telomerase reverse transcriptase; experiment: Effect on human TERT expressed in H1299 cells at 100 uM after 24 hrs by SEAP assay relative to control

SMILES: O=C(CCN1CCCC1)Nc1ccc2c(c1)C(=O)c1cc(NC(=O)CCN3CCCC3)ccc1C2=O
- growth, % of control at 10 µM (TK-10): 31.2%
- growth, % of control at 10 µM (U-251): 18.2%
- growth, % of control at 10 µM (UACC-257): -17.9%
- growth, % of control at 10 µM (DU-145): 29.5%
- growth, % of control at 10 µM (PC-3): 21.7%
- growth, % of control at 10 µM (SF-295): 48.6%
- growth, % of control at 10 µM (SF-539): 33.8%
- growth, % of control at 10 µM (SNB-75): 77.5%
- Activity [1]: Active
- viability at 48 h, 100 µM [2]: 39%
- viability at 48 h, 10 µM [3]: 68%
- growth percent at 10 µM [4]: 55.5%
- growth percent at 10 µM (SN12C): 6.68%
- growth percent at 10 µM (EKVX): 58.7%
- growth percent at 10 µM (HOP-62): 18.8%
- growth percent at 10 µM (HOP-92): 7.04%
- growth percent at 10 µM (NCI-H23): 31.5%
- growth percent at 10 µM (NCI-H322M): 45.8%
- growth, % of control at 10 µM (COLO 205): -29%
- growth, % of control at 10 µM (MCF7): 13.3%
- growth percent at 10 µM (OVCAR-3): 36.9%
- growth percent at 10 µM (OVCAR-8): 19.6%
- growth percent at 10 µM (CCRF-CEM): 3.74%
- growth percent at 10 µM (K562): 6.4%
- growth percent at 10 µM (MOLT-4): 23%
- growth percent at 10 µM (RPMI-8226): 47.9%
- growth percent at 10 µM (SR): 19.8%
- growth percent at 10 µM (786-0): 40.5%
- growth percent at 10 µM (HCT-15): 56.1%
- growth percent at 10 µM (HCT-116): 10.5%
- growth percent at 10 µM (NCI-H460): 25.5%
- cell viability at 1 µM [5]: 87%
- residual activity [6]: 67%
- residual activity [7]: 29%
- residual activity [8]: 17%

SMILES: CN(C)CC(=O)Nc1ccc2c(c1)C(=O)c1cc(NC(=O)CN(C)C)ccc1C2=O
- growth, % of control at 10 µM (TK-10): 73.5%
- growth, % of control at 10 µM (U-251): 16.1%
- growth, % of control at 10 µM (UACC-257): -1.84%
- growth, % of control at 10 µM (DU-145): 78.7%
- growth, % of control at 10 µM (PC-3): 59%
- growth, % of control at 10 µM (SF-295): -83.5%
- growth, % of control at 10 µM (SF-539): -3.72%
- growth, % of control at 10 µM (SNB-75): 76.1%
- viability at 48 h, 100 µM [2]: 39%
- viability at 48 h, 10 µM [3]: 45%
- growth percent at 10 µM [4]: 59.3%
- growth percent at 10 µM (SN12C): 28%
- growth percent at 10 µM (EKVX): 102%
- growth percent at 10 µM (HOP-62): 29%
- growth percent at 10 µM (HOP-92): 56.1%
- growth percent at 10 µM (NCI-H23): 51.8%
- growth percent at 10 µM (NCI-H322M): 32.4%
- growth, % of control at 10 µM (COLO 205): -73.6%
- growth, % of control at 10 µM (MCF7): 7.92%
- growth percent at 10 µM (OVCAR-3): 43.6%
- growth percent at 10 µM (OVCAR-8): 32.3%
- growth percent at 10 µM (CCRF-CEM): -13.2%
- growth percent at 10 µM (K562): 34.9%
- growth percent at 10 µM (MOLT-4): 29.1%
- growth percent at 10 µM (RPMI-8226): 35%
- growth percent at 10 µM (SR): -46.5%
- growth percent at 10 µM (786-0): 68.6%
- growth percent at 10 µM (HCT-15): 16.3%
- growth percent at 10 µM (HCT-116): 19.1%
- growth percent at 10 µM (NCI-H460): 5.01%
- cell viability at 1 µM [5]: 92%
- residual activity [6]: 44%
- residual activity [7]: 40%
- residual activity [8]: 21%
